pEC50, pIC50: −log10 of the molar value. Values after ≈ are worked out from the molar mass of the structure shown. Active and inactive are the calls of the source. The calls are words filed in the database; no cut-off is given here.
Columns and labels:
[1] = Modulation of gamma-secretase in human H4 cells expressing human APP751 assessed as inhibition of amyloid beta 42 production incubated overnight by sandwich ELISA; format: cell-based
How it was run: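 Aβ42 EC50 in H4 cells overexpressing WT human APP751; each value is the average of n > 2 assays, each run in duplicate.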

[2] = Unbound intrinsic clearance in rat hepatocytes; format: ADME, cell-based, Hepatocyte
[3] = Ratio of drug level in brain to plasma in mouse at 90 mg/kg, po measured at 6 hrs post dose; format: ADME, organism-based; conditions: read-out: BPR
How it was run: (§1)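 Mice dosed 90 mg/kg; brain Aβ42 lowering, total brain drug concentration and brain:plasma ratio measured 6 hours post-dose.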

Mus musculus [4] = test: Reduction in amyloid beta 42 levels in mouse brain at 90 mg/kg, po measured at 6 hrs post dose by ELISA; format: functional; how it was run: as §1
[5] = Total drug uptake in mouse brain at 90 mg/kg, po measured at 6 hrs post dose; format: ADME, organism-based; conditions: read-out: Drug uptake; how it was run: as §1
[6] = Clearance in Wistar rat at 1 mg/kg, iv; format: ADME, organism-based; conditions: in vivo
How it was run: (§2)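 Intravenous dosing at 1 mg/kg; half-life, steady-state volume of distribution and clearance derived from the i.v. administration.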

Rattus norvegicus [7] = test: Reduction in amyloid beta 42 levels in rat brain at 30 mg/kg, po measured at 6 hrs post dose by ELISA; format: functional
How it was run: (§3)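 Single oral dose of 30 mg/kg; brain (mouse, rat) and rat CSF Aβ42 and Aβ37 measured 6 h post-dose, expressed relative to vehicle; total and free brain drug levels and brain:plasma ratio taken at the same time.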

[8] = Cmax in Wistar rat at 10 mg/kg, po; format: ADME, organism-based; parameters: dose 10 mg/kg, route oral; conditions: in vivo
How it was run: (§4)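 Oral dosing; AUC and Cmax taken from the p.o. administration; bioavailability (%F) calculated from p.o. and i.v. data.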

Cytochrome P450 2D6 = Cytochrome P450 2D6 (Homo sapiens, UniProt P10635); test: Inhibition of CYP2D6 (unknown origin); format: ADME
Chain of Cytochrome P450 2D6 (P10635 whole entry): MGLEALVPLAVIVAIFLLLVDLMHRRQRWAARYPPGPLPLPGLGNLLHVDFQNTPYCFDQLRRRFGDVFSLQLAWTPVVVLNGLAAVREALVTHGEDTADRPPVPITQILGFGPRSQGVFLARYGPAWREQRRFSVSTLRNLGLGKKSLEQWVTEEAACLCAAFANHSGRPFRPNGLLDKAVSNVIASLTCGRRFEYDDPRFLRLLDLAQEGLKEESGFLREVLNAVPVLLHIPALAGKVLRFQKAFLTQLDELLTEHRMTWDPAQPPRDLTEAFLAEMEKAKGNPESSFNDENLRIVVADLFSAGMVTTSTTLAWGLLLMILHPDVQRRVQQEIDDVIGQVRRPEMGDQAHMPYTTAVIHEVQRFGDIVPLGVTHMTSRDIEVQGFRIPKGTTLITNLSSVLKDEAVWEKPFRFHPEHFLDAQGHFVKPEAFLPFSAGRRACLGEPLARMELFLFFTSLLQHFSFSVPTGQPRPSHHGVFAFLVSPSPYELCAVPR

Rattus norvegicus [9] = test: Reduction in amyloid beta 42 levels in rat CSF at 30 mg/kg, po measured at 6 hrs post dose by ELISA; format: functional; how it was run: as §3
[10] = Volume of distribution at steady state in Cynomolgus monkey at 1 mg/kg, iv; format: ADME, organism-based, Macaca fascicularis; conditions: in vivo, read-out: Vdss; how it was run: as §2
[11] = AUClast in Wistar rat at 10 mg/kg, po; format: ADME, organism-based; parameters: dose 10 mg/kg, route oral, time 0 - last; conditions: in vivo; how it was run: as §4
Cytochrome P450 2C9 = Cytochrome P450 2C9 (Homo sapiens, UniProt P11712); test: Inhibition of CYP2C9 (unknown origin); format: ADME
Chain of Cytochrome P450 2C9 (P11712 whole entry): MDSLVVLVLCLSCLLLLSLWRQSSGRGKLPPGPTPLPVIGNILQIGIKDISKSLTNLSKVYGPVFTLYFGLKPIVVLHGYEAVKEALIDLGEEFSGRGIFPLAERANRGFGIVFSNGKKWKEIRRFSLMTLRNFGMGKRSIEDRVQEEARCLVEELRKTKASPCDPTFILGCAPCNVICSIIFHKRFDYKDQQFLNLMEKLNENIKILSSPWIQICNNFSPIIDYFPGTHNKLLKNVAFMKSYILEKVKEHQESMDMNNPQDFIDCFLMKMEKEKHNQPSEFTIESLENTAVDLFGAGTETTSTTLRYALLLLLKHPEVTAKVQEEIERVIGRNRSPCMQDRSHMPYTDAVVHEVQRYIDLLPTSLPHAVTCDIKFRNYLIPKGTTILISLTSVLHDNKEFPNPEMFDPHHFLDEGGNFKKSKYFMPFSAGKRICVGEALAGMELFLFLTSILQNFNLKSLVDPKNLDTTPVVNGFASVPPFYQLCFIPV

Cytochrome P450 1A2 = biological target: T1, Cytochrome P450 1A2 (Homo sapiens, UniProt P05177); test: Inhibition of CYP1A2 (unknown origin); format: ADME
T1 sequence (P05177 whole entry): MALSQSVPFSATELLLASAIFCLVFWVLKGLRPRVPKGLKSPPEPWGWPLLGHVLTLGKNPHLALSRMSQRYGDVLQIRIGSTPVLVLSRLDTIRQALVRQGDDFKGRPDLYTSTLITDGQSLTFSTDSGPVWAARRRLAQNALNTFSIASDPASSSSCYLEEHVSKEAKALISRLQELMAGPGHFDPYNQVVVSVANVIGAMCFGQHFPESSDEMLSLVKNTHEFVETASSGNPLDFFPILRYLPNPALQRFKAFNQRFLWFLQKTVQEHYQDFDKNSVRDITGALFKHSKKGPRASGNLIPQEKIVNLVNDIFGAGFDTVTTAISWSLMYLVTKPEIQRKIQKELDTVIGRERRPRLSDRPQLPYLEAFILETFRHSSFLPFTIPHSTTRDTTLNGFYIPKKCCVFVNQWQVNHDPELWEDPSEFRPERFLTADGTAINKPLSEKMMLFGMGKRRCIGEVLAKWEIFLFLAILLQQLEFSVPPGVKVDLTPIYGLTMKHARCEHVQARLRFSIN

[12] = Total drug level in mouse brain at 30 mg/kg, po measured at 6 hrs post dose; format: ADME, organism-based; conditions: read-out: Drug uptake; how it was run: as §3
Rattus norvegicus [13] = test: Increase in amyloid beta 37 levels in rat brain at 30 mg/kg, po measured at 6 hrs post dose by ELISA relative to control; format: functional; how it was run: as §3
Cynomolgus monkey [14] = test: Oral bioavailability in Cynomolgus monkey at 10 mg/kg; format: ADME, organism-based, Macaca fascicularis; conditions: in vivo; how it was run: as §4
[15] = Ratio of drug level in brain to plasma in mouse at 30 mg/kg, po measured at 6 hrs post dose; format: ADME, organism-based; conditions: read-out: BPR; how it was run: as §3
Cytochrome P450 3A4 [16] = biological target: T2, Cytochrome P450 3A4 (Homo sapiens, UniProt P08684); test: Time dependent inhibition of CYP3A4 (unknown origin) at 5 to 25 uM; format: ADME
T2 sequence (P08684 whole entry): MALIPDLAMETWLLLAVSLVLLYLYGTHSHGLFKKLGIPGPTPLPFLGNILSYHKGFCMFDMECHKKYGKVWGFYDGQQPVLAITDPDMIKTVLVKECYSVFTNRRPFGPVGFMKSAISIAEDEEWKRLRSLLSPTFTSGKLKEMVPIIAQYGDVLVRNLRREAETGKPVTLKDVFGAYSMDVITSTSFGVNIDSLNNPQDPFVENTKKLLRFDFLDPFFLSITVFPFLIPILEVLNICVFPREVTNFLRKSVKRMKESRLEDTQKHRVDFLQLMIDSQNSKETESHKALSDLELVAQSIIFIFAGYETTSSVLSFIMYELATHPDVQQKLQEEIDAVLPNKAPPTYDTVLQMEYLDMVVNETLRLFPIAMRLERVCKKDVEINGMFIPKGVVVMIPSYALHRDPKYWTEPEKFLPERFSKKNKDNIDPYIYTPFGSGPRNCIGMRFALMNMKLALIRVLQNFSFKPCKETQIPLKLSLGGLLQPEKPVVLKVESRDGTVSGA

Cytochrome P450 2C19 = Cytochrome P450 2C19 (Homo sapiens, UniProt P33261); test: Inhibition of CYP2C19 (unknown origin); format: ADME
Chain of Cytochrome P450 2C19 (P33261 whole entry): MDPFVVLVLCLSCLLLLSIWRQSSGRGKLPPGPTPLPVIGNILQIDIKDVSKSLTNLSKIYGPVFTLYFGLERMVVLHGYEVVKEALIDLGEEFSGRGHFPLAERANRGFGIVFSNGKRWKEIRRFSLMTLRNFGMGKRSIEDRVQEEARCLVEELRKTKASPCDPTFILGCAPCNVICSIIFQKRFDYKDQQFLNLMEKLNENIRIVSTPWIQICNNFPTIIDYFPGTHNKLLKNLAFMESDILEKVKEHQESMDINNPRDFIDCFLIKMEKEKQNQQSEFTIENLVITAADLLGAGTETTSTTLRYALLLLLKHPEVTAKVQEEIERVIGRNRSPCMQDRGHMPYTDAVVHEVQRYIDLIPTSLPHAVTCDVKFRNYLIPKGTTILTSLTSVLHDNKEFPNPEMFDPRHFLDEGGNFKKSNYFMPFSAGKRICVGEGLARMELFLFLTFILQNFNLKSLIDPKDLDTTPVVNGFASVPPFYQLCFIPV

Mus musculus [17] = test: Increase in amyloid beta 37 levels in mouse brain at 30 mg/kg, po measured at 0.5 to 24 hrs post dose by ELISA relative to control
Cytochrome P450 3A4 [18] = biological target: T2, Cytochrome P450 3A4; test: Inhibition of CYP3A4 (unknown origin); format: ADME
Rattus norvegicus [19] = test: Increase in amyloid beta 37 levels in rat CSF at 30 mg/kg, po measured at 6 hrs post dose by ELISA relative to control; format: functional; how it was run: as §3
[20] = Volume of distribution at steady state in Wistar rat at 1 mg/kg, iv; format: ADME, organism-based; conditions: in vivo, read-out: Vdss; how it was run: as §2
[21] = Oral bioavailability in Wistar rat at 10 mg/kg; format: ADME, organism-based; conditions: in vivo; how it was run: as §4
Mus musculus [22] = test: Decrease in amyloid beta 42 in mouse brain at 30 mg/kg, po administered as single dose after 0.5 to 24 hrs; format: functional
[23] = Aqueous solubility of compound in phosphate buffer at pH 7.4 after 90 mins; format: physicochemical
How it was run: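 Kinetic solubility method in pH 7.4 phosphate buffer, incubated 90 min at room temperature.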

Cynomolgus monkey [24] = test: AUClast in Cynomolgus monkey at 10 mg/kg, po; format: ADME, organism-based, Macaca fascicularis; parameters: dose 10 mg/kg, route oral, time 0 - last; conditions: in vivo; how it was run: as §4
[25] = Cytotoxicity against human HepG2 cells assessed as reduction in cell viability by measuring ATP; conditions: read-out: TC50 (the source's name)
[26] = biological target: Voltage-gated inwardly rectifying potassium channel KCNH2 (Homo sapiens, UniProt Q12809); test: Inhibition of human ERG by patch clamp assay
Chain of Voltage-gated inwardly rectifying potassium channel KCNH2 (Q12809 whole entry): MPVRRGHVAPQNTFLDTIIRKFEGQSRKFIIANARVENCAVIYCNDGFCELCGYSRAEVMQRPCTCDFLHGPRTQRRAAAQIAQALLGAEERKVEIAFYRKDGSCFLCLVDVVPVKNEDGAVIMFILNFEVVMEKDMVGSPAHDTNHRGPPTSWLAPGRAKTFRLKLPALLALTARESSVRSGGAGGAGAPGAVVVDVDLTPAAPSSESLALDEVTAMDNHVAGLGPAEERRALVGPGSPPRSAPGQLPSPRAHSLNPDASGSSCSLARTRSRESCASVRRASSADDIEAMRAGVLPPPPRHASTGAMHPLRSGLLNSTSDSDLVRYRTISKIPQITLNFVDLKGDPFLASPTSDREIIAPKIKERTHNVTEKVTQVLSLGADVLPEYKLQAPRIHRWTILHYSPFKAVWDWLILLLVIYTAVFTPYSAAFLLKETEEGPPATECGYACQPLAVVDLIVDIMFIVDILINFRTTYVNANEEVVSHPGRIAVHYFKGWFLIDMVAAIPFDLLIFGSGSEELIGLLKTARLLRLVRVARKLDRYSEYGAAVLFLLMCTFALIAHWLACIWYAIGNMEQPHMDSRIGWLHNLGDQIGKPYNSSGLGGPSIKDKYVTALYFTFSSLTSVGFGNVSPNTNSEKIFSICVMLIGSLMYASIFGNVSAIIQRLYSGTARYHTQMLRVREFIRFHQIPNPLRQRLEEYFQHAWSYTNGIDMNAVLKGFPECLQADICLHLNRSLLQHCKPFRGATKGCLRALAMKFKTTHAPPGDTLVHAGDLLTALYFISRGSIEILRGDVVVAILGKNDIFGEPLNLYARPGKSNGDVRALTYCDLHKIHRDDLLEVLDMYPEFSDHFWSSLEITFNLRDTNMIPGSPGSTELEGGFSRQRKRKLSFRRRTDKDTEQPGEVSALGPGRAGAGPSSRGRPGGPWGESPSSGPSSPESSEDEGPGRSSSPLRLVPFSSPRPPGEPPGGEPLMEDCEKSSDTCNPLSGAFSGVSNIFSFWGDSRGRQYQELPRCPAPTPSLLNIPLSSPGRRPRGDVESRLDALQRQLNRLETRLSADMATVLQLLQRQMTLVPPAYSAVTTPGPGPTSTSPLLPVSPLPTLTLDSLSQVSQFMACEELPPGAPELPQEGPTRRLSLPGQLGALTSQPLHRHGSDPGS
How it was run: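 Functional patch clamp assay of hERG current; IC50 derived.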

TK6 [27] = test: Genotoxicity in p53-competent human TK6 cells in presence of S9 fraction by GADD45alpha GFP reporter assay; format: toxicity, cell-based
How it was run: (§5)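 GreenScreen GADD45alpha-GFP reporter assay in human cells, run externally.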

[28] = Permeability from apical to basolateral side in human Caco2 cells; format: ADME, cell-based; conditions: Caco-2, read-out: permeability
How it was run: (§6)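 Caco-2 monolayer assay; apical-to-basolateral permeability (cm/s) and efflux ratio used to judge P-gp efflux potential.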

Cytochrome P450 2C8 = biological target: T3, Cytochrome P450 2C8 (Homo sapiens, UniProt P10632); test: Inhibition of CYP2C8 (unknown origin); format: ADME
T3 sequence (P10632 whole entry): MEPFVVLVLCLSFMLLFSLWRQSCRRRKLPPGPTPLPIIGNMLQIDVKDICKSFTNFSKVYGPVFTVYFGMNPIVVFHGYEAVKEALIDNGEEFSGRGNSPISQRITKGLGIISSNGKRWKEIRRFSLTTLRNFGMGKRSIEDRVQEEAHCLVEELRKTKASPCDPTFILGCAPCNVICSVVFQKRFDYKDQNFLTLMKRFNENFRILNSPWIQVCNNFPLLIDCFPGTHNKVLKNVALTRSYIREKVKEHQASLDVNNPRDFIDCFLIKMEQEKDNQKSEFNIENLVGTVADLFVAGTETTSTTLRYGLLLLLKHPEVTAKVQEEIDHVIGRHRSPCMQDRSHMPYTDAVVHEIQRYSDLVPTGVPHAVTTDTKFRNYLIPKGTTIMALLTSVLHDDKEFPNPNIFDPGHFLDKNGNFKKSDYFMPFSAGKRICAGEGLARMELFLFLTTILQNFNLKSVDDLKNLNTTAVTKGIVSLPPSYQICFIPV

Mus musculus [29] = test: Reduction in amyloid beta 42 levels in mouse brain at 30 mg/kg, po measured at 6 hrs post dose by ELISA; format: functional; how it was run: as §3
[30] = Total drug level in rat brain at 30 mg/kg, po measured at 6 hrs post dose; format: ADME, organism-based; conditions: read-out: Drug uptake; how it was run: as §3
Brain [31] = test: Unbound drug level in rat brain at 30 mg/kg, po measured at 6 hrs post dose; format: ADME, organism-based; conditions: in vivo; how it was run: as §3
[32] = Efflux ratio of permeability in human Caco2 cells; format: ADME, cell-based; conditions: Caco-2; how it was run: as §6
[33] = Half life in Wistar rat at 1 mg/kg, iv; format: ADME, organism-based; conditions: in vivo; how it was run: as §2
TK6 [34] = test: Genotoxicity in p53-competent human TK6 cells in absence of S9 fraction by GADD45alpha GFP reporter assay; format: toxicity, cell-based; how it was run: as §5
Brain [35] = test: Unbound drug level in mouse brain at 30 mg/kg, po measured at 6 hrs post dose; format: ADME, organism-based; conditions: in vivo; how it was run: as §3
[36] = Half life in Cynomolgus monkey at 1 mg/kg, iv; format: ADME, organism-based, Macaca fascicularis; conditions: in vivo; how it was run: as §2
[37] = Cmax in Cynomolgus monkey at 10 mg/kg, po; format: ADME, organism-based, Macaca fascicularis; parameters: dose 10 mg/kg, route oral; conditions: in vivo; how it was run: as §4
Mus musculus [38] = test: Increase in amyloid beta 37 levels in mouse brain at 30 mg/kg, po measured at 6 hrs post dose by ELISA relative to control; format: functional; how it was run: as §3
Mus musculus [39] = test: Decrease in amyloid beta 42 AUC(1 to 24 hrs) in mouse brain at 30 mg/kg, po administered as single dose after 0.5 to 24 hrs; format: functional

## COc1nc(C2=NOC[C@@H]3[C@H](Oc4ccc(Cl)cc4C(F)(F)F)CCCN23)ccc1-n1cnc(C)c1
[1]; Homo sapiens
  pEC50: 7.82
[2]
  CL free: 4251 mL/min/kg
[3]
  Kp at 6 h: 0.6
Mus musculus [4]
  inhibition in vivo at 90 mg/kg: 32%
[5]
  concentration at 6 h: 36 µM

## COc1nc(C2=NOCC3CN(c4ccc(Cl)cc4C(F)(F)F)CCN23)ccc1-n1cnc(C)c1 (single isomer, unassigned; (-))
[1]
  pEC50: 6.51

## COc1nc(C2=NOC[C@H](c3cc4ccccc4o3)N2)ccc1-n1cnc(C)c1
[1]; Homo sapiens
  pEC50: 7.46
[2]
  CL free: 84 mL/min/kg
[6]
  clearance: 5.8 mL/min/kg
Rattus norvegicus [7]
  inhibition in vivo at 30 mg/kg: 30%
[8]
  Cmax: 7.3 µM
Cytochrome P450 2D6
  pIC50: 5.70
Rattus norvegicus [9]
  inhibition in vivo at 30 mg/kg: 58%
[10]
  Vd: 0.9 L/kg
[11]
  AUC(0-t): 67.8 µM·h
Cytochrome P450 2C9
  pIC50: 5.10
Cytochrome P450 1A2
  pIC50: 5.52
[12]
  concentration at 6 h: 29.8 to 30 µM
Rattus norvegicus [13]
  fold change (FC): 2.5
Cynomolgus monkey [14]
  F: 136%
[15]
  Kp at 6 h: 1.5
Cytochrome P450 3A4 [16]
  TDI: Not Active
Cytochrome P450 2C19
  pIC50: 4.77
Mus musculus [17]
  fold change (FC): 3.1
Cytochrome P450 3A4 [18]
  pIC50: 4.60
Rattus norvegicus [19]
  fold change (FC): 20
[20]
  Vd: 1 L/kg
[21]
  bioavailability: 93%
Mus musculus [22]
  Imax: 45%
[23]
  solubility at 1.5 h: 84 µM (≈ 32.7 µg/mL)
Cynomolgus monkey [24]
  AUClast: 8.1 µM·h
[25]
  CC50: > 72 µM
[26]
  pIC50: 4.82
TK6 [27]
  Activity: Non-Toxic
[28]
  Papp A→B: 10 ×10⁻⁶ cm/s
Cytochrome P450 2C8
  pIC50: < 4.60
Mus musculus [29]
  inhibition in vivo at 30 mg/kg: 43%
[30]
  concentration at 6 h: 13.7 µM
Brain [31]
  Drug uptake(free): 156 nM
[32]
  efflux ratio: 1.1
[33]
  half-life: 132 min
TK6 [34]
  Activity: Non-Toxic
Brain [35]
  Drug uptake(free): 427 nM
[36]
  half-life: 90 min
[37]
  Cmax: 11 µM
Mus musculus [38]
  fold change (FC): 3.2
Mus musculus [39]
  inhibition in vivo at 30 mg/kg: 34%

## COc1cc(C2=NOC[C@H](COc3ccc(Cl)cc3C(F)(F)F)N2)ccc1-c1ccnc(C)c1
[1]; Homo sapiens
  pEC50: 6.60
Mus musculus [29]
  Activity: inactive

## COc1cc(C2=NOC[C@H](COc3ccc(Cl)cc3C(F)(F)F)N2C)ccc1-n1cnc(C)c1
[1]; Homo sapiens
  pEC50: 6.95
Mus musculus [29]
  Activity: inactive

## COc1nc(C2=NOC[C@H]3[C@@H](Oc4ccc(F)cc4C)CCCN23)ccc1-n1cnc(C)c1
[1]; Homo sapiens
  pEC50: < 5.52

Source: ChEMBL document CHEMBL4007439, “Design, Synthesis, and Evaluation of a Novel Series of Oxadiazine Gamma Secretase Modulators for Familial Alzheimer's Disease” (J Med Chem, 2017)
